Experimental data as given in article PMC9064899 (The FEBS journal, 2021).
Positions count from the first letter of the chain named.

Experiments:
UBIAD1 G177E = target: T1, UBIAD1 G177E (Homo sapiens, UniProt Q9Y5Z9, G177E); assay: Cell-based UBIAD1 functional assay
T1 sequence (Q9Y5Z9 1-338 G177E): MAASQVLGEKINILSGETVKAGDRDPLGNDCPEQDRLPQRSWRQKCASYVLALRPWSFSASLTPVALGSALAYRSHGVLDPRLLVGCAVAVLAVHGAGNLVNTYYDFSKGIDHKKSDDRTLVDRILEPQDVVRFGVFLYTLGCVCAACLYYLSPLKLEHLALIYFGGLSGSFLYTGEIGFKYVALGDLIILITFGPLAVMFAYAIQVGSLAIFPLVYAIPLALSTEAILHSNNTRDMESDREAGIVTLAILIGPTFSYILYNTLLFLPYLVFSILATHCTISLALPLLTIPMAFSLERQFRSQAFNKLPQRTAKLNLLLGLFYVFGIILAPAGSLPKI
Procedure, shortened: (§1)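 Wild-type or mutant human UBIAD1 in pCI-neo was transiently transfected into Ubiad1-knockout FIXgla-PC/HEK293 cells (DMEM/F12, 10% FBS). […] After 24 h, carboxylated FIXgla-PC in the medium was measured by ELISA. Activity was normalized to wild type (100%), and EC50 came from a curve fit. Mean ± SD, n=3 independent experiments.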

UBIAD1 R54A = target: T2, UBIAD1 R54A (Homo sapiens, UniProt Q9Y5Z9, R54A); assay: Cell-based UBIAD1 functional assay
T2 sequence (Q9Y5Z9 1-338 R54A): T1 sequence (Q9Y5Z9 1-338 G177E) with R54A, E177G
Procedure, shortened: as §1

[1] = system: UBIAD1-deficient FIXgla-PC/HEK293 reporter cells; assay: VKD carboxylation of FIXgla-PC supported by K vitamins in UBIAD1-knockout cells; assay type: cell-based, human; conditions: UBIAD1-deficient (knockout) FIXgla-PC/HEK293 cells
Procedure, shortened: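 Ubiad1-knockout FIXgla-PC/HEK293 reporter cells were cultured for 24 h with increasing concentrations of vitamin K1, MK-4, vitamin K3, or menaquinones with 1–4 or 7 isoprene units. K vitamin stocks were made in polyethoxylated castor oil. Carboxylated FIXgla-PC was determined by ELISA, and half-maximal stimulation concentration (EC50) came from curve fitting. Mean ± SD.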

UBIAD1 D112N = target: T3, UBIAD1 D112N (Homo sapiens, UniProt Q9Y5Z9, D112N); assay: Cell-based UBIAD1 functional assay
T3 sequence (Q9Y5Z9 1-338 D112N): T1 sequence (Q9Y5Z9 1-338 G177E) with D112N, E177G
Procedure, shortened: as §1

UBIAD1 N102S = target: T4, UBIAD1 N102S (Homo sapiens, UniProt Q9Y5Z9, N102S); assay: Cell-based UBIAD1 functional assay
T4 sequence (Q9Y5Z9 1-338 N102S): T1 sequence (Q9Y5Z9 1-338 G177E) with N102S, E177G
Procedure, shortened: as §1

UBIAD1 D112G = target: T5, UBIAD1 D112G (Homo sapiens, UniProt Q9Y5Z9, D112G); assay: Cell-based UBIAD1 functional assay
T5 sequence (Q9Y5Z9 1-338 D112G): T1 sequence (Q9Y5Z9 1-338 G177E) with D112G, E177G
Procedure, shortened: as §1

UBIAD1 G186R = target: T6, UBIAD1 G186R (Homo sapiens, UniProt Q9Y5Z9, G186R); assay: Cell-based UBIAD1 functional assay
T6 sequence (Q9Y5Z9 1-338 G186R): T1 sequence (Q9Y5Z9 1-338 G177E) with E177G, G186R
Procedure, shortened: as §1

CC1=CC(=O)c2ccccc2C1=O [vitamin K3, menadione]
EC50 (UBIAD1 G177E): 3.7 ± 0.5 nM | Vitamin K-dependent carboxylation Activity ± SD (UBIAD1 G177E; G177E, 1 μM vitamin K3): 117.1 ± 4.5% | EC50 (UBIAD1 R54A): 84 ± 11.6 nM | Vitamin K-dependent carboxylation Activity ± SD (UBIAD1 R54A; R54A, 1 μM vitamin K3): 79.8 ± 2.6% | support of VKD carboxylation of reporter protein [1]: fails to carboxylate the reporter protein | EC50 (UBIAD1 D112N): 6.4 ± 0.6 nM | Vitamin K-dependent carboxylation Activity ± SD (UBIAD1 D112N; D112N, 1 μM vitamin K3): 109.6 ± 5.2% | EC50 (UBIAD1 N102S): 3.9 ± 0.3 nM | Vitamin K-dependent carboxylation Activity ± SD (UBIAD1 N102S; N102S, 1 μM vitamin K3): 98.2 ± 3% | EC50 (UBIAD1 D112G): 5.1 ± 0.8 nM | Vitamin K-dependent carboxylation Activity ± SD (UBIAD1 D112G; D112G, 1 μM vitamin K3): 104.8 ± 3% | increase of EC50 value of vitamin K3 vs wild-type (UBIAD1 G186R; G186R vs WT): 60 fold | Vitamin K-dependent carboxylation Activity ± SD (UBIAD1 G186R; G186R, 1 μM vitamin K3): 57.1 ± 1.1%
